Experimental data from ChEMBL document CHEMBL1140243, “Synthesis and SAR of 2,3-diarylpyrrole inhibitors of parasite cGMP-dependent protein kinase as novel anticoccidial agents” (Bioorg Med Chem Lett, 2005).

Experiments:
[1] = system: Eimeria tenella; experiment: Anticoccidial activity (percent reduction in oocyst production) against Eimeria tenella in white leghorn chickens at 100 ppm; format: functional; design: scale not given: the % may be the effect or the level left
In short: (§1)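 White Leghorn chicks were acclimated, then at 3 days old sorted by weight and randomized to medicated or control diets. There were one or two replicates of two birds per treatment. After 24 h of premedication, one bird per replicate got E. acervulina and the other E. tenella, both drug-sensitive laboratory strains. Inocula were sporulated oocysts in tap water, 0.25 mL per bird, giving low-to-moderate infection.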

[2] = system: Eimeria acervulina; experiment: Anticoccidial activity (percent reduction in oocyst production) against Eimeria acervulina in white leghorn chickens at 100 ppm; format: functional; design: scale not given: the % may be the effect or the level left; in short: as §1
[3] = target: cGMP-dependent protein kinase (Eimeria tenella, UniProt Q8MMZ8); experiment: In vitro inhibition of Eimeria tenella cGMP-dependent protein kinase
[4] = species: Gallus gallus; experiment: Anticoccidial activity (percent reduction in oocyst production) against Eimeria acervulina in white leghorn chickens at 25 ppm; format: functional; design: scale not given: the % may be the effect or the level left; in short: as §1

Sequence of cGMP-dependent protein kinase (Q8MMZ8 whole entry): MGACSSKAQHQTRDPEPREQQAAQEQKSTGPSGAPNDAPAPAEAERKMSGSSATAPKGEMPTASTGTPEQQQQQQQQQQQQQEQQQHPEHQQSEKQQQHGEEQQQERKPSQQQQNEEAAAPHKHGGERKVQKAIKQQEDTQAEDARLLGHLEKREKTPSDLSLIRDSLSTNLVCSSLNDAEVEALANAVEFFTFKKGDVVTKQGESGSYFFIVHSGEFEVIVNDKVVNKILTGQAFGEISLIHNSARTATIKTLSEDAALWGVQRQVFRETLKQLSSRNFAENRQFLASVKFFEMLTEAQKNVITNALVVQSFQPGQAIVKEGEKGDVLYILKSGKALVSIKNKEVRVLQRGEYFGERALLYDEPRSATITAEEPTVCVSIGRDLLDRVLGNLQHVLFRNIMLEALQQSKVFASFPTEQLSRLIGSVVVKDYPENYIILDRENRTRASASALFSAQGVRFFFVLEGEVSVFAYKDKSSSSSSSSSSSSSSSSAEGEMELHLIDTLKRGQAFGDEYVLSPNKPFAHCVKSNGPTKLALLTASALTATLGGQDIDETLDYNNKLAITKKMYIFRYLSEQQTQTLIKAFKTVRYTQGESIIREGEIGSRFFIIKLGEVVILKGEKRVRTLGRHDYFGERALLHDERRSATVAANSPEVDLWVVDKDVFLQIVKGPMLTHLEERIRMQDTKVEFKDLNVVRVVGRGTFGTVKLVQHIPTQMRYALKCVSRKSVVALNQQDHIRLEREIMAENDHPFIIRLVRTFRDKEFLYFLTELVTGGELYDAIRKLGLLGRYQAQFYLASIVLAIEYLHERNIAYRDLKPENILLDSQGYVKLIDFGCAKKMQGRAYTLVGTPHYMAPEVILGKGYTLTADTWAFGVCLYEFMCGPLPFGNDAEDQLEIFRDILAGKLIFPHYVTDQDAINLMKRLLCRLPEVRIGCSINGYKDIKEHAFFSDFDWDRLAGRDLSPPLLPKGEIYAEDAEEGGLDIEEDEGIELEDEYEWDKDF

| Structure (SMILES) | IC50 [3] [nM] | Activity [1] | Activity [2] | Activity [4] [%] |
| --- | --- | --- | --- | --- |
| CN1CCC(c2nc(-c3ccc(F)cc3)c(-c3ccncc3)[nH]2)CC1 | 1.1 | >=80% | <50% |  |
| CN1CCC(c2cc(-c3ccncc3)c(-c3ccco3)[nH]2)CC1 | 11.1 | <50% | <50% |  |
| CN1CCC(c2nc(-c3ccc(F)cc3)c(-c3ccncc3)s2)CC1 | 1.5 | <50% |  | 0 |
| CN1CCC(c2cc(-c3ccncc3)c(-c3ccc(F)cc3)nn2)CC1 | 1000 | <50% | <50% |  |
| NCCCN1CCC(c2cc(-c3ccncc3)c(-c3ccc(F)cc3)[nH]2)CC1 | 0.046 | <50% | <50% |  |
| CN1CCC1CN1CCC(c2cc(-c3ccncc3)c(-c3ccc(F)cc3)[nH]2)CC1 (configuration not stated) | 0.28 | >=80% | >=80% |  |
| CN1CCC(c2cc(-c3ccncc3)c(-c3ccsc3)[nH]2)CC1 | 11.9 | <50% | <50% |  |
| CN1CCC(c2cc(-c3ccncc3)c(-c3ccccc3)[nH]2)CC1 | 3.1 |  |  |  |
| OC1(CN2CCC(c3cc(-c4ccncc4)c(-c4ccc(F)cc4)[nH]3)CC2)CC1 | 1.1 | >=80% | >=80% |  |
| CN1CCC(c2cc(-c3ccncc3)c(-c3ccc(F)c(Cl)c3)[nH]2)CC1 | 0.44 | >=80% |  |  |

The next lines start with results.

| IC50 [3] [nM] | Structure (SMILES) | Activity [1] | Activity [2] | Activity [4] [%] |
| --- | --- | --- | --- | --- |
| 50 | CN1CCC(c2cc(-c3ccncc3)c(-c3ccc(O)cc3)[nH]2)CC1 | <50% | <50% |  |
| 46 | CN1CCC(c2cc(-c3ccncc3)c(-c3ccc(OC(F)(F)F)cc3)[nH]2)CC1 | >=80% | <50% |  |
| 15.6 | CN1CCC(c2cc(-c3ccc(F)cc3)c(-c3ccc(F)cc3)[nH]2)CC1 | <50% | <50% |  |
| 1.7 | Cc1cnccc1-c1cc(C2CCN(C)CC2)[nH]c1-c1ccc(F)cc1 | <50% | <50% |  |
| 7.4 | CN1CCC(c2cc(-c3ccncc3)c(-c3cccc(F)c3)[nH]2)CC1 | <50% | <50% |  |
| 1 | CN1CCC(c2cc(-c3ccncc3)c(-c3ccc(Cl)cc3)[nH]2)CC1 | <50% | >=80% |  |
| 4.2 | CCCN1CCC(c2cc(-c3ccncc3)c(-c3ccc(F)cc3)[nH]2)CC1 | <50% | <50% |  |
| > 1000 | Cc1cc(-c2cc(C3CCN(C)CC3)[nH]c2-c2ccc(F)cc2)on1 | <50% | <50% |  |
| 0.28 | NCCN1CCC(c2cc(-c3ccncc3)c(-c3ccc(F)cc3)[nH]2)CC1 | <50% | <50% |  |
| 23.6 | CN1CCC(c2cc(-c3ccccn3)c(-c3ccc(F)cc3)[nH]2)CC1 | <50% | <50% |  |
